Source: ChEMBL document CHEMBL2057155, “Synthesis of betulinic acid derivatives as entry inhibitors against HIV-1 and bevirimat-resistant HIV-1 variants” (Bioorg Med Chem Lett, 2012)

Key:
[1] = Cytotoxicity against human TZM-bl assessed as cell viability at 4 uM after 2 days; format: cell-based; settings: 48 h
Procedure, shortened: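 Toxicity to TZM-bl cells was checked within the single-cycle infection assay at 4 μM.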

[2] = test system: Human immunodeficiency virus 1; assay: Antiviral activity against HIV1 NL4-3 infected in human TZM-bl cells assessed as reduction in luciferase gene expression by luminescence assay; format: functional, organism-based; settings: Human immunodeficiency virus 1, NL4-3, TZM-bl
Procedure, shortened: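 Single-cycle HIV-1 NL4-3 infection of TZM-bl cells; HIV-1 tat-driven luciferase expression after viral entry read as the measure of inhibition. […] control is NL4-3 infection without compound. Values are the mean of two or more independent experiments with standard deviation.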

[3] = Cytotoxicity against human MT4 assessed as cell viability after 2 days; format: cell-based; settings: MT4 cells, read-out: TD50

With C=C(C)[C@@H]1CC[C@]2(C(=O)NCCCCCCCCC(=O)N[C@@H](CCC(N)=O)C(=O)OC(C)(C)C)CC[C@]3(C)[C@H](CC[C@@H]4[C@@]5(C)CC[C@H](O)C(C)(C)[C@@H]5CC[C@]43C)[C@@H]12 as the compound, how does the Activity [1] read?
Its Activity is “Non-toxic”.

And the EC50 [2]?
Its EC50 is 140 nM.

Which results are given for C=C(C)[C@@H]1CC[C@]2(C(=O)NCCCCCCCCC(=O)N[C@@H](CC(N)=O)C(=O)OC)CC[C@]3(C)[C@H](CC[C@@H]4[C@@]5(C)CC[C@H](O)C(C)(C)[C@@H]5CC[C@]43C)[C@@H]12?
Activity [1]: Non-toxic; EC50 [2]: 110 nM

Which Activity [1] does the source give for C=C(C)[C@@H]1CC[C@]2(C(=O)NCCCCCCCCC(=O)N[C@@H](CCC(=O)OC)C(=O)OC)CC[C@]3(C)[C@H](CC[C@@H]4[C@@]5(C)CC[C@H](O)C(C)(C)[C@@H]5CC[C@]43C)[C@@H]12 here?
Its Activity is “Non-toxic”.

What about the EC50 [2] of the same compound?
Its EC50 is 60 nM.

For C=C(C)[C@@H]1CC[C@]2(C(=O)NCCCCCCCCC(=O)N[C@@H](C)C(=O)OC)CC[C@]3(C)[C@H](CC[C@@H]4[C@@]5(C)CC[C@H](O)C(C)(C)[C@@H]5CC[C@]43C)[C@@H]12, which Activity [1] is on record?
Its Activity is “Non-toxic”.

And the EC50 [2]?
Its EC50 is 70 nM.

Which Activity [1] does the source give for C=C(C)[C@@H]1CC[C@]2(C(=O)NCCCCCCCCC(=O)N[C@H](C(=O)OC)[C@@H](C)CC)CC[C@]3(C)[C@H](CC[C@@H]4[C@@]5(C)CC[C@H](O)C(C)(C)[C@@H]5CC[C@]43C)[C@@H]12 here?
The Activity was “Non-toxic”.

What about the EC50 [2] of the same compound?
The EC50 was 140 nM.

With C=C(C)[C@@H]1CC[C@]2(C(=O)NCCCCCCCCC(=O)N[C@@H](CC(C)C)C(=O)OC)CC[C@]3(C)[C@H](CC[C@@H]4[C@@]5(C)CC[C@H](O)C(C)(C)[C@@H]5CC[C@]43C)[C@@H]12 as the compound, how does the Activity [1] read?
The Activity was “Non-toxic”.

What about the EC50 [2] of the same compound?
The EC50 was 160 nM.

Which Activity [1] does the source give for C=C(C)[C@@H]1CC[C@]2(C(=O)NCCCCCCCCC(=O)N[C@@H](Cc3ccccc3)C(=O)OC)CC[C@]3(C)[C@H](CC[C@@H]4[C@@]5(C)CC[C@H](O)C(C)(C)[C@@H]5CC[C@]43C)[C@@H]12 here?
The Activity was “Non-toxic”.

And the EC50 [2]?
The EC50 was 720 nM.

Which Activity [1] does the source give for C=C(C)[C@@H]1CC[C@]2(C(=O)NCCCCCCCCC(=O)N3CCC[C@H]3C(=O)OC)CC[C@]3(C)[C@H](CC[C@@H]4[C@@]5(C)CC[C@H](O)C(C)(C)[C@@H]5CC[C@]43C)[C@@H]12 here?
Its Activity is “Non-toxic”.

What about the EC50 [2] of the same compound?
Its EC50 is 160 nM.

With C=C(C)[C@@H]1CC[C@]2(C(=O)NCCCCCCCCC(=O)N[C@H](C(=O)OC)[C@@H](C)OC(C)(C)C)CC[C@]3(C)[C@H](CC[C@@H]4[C@@]5(C)CC[C@H](O)C(C)(C)[C@@H]5CC[C@]43C)[C@@H]12 as the compound, how does the Activity [1] read?
The Activity was “Non-toxic”.

And the EC50 [2]?
Its EC50 is 3490 nM.

What does the source list for C=C(C)[C@@H]1CC[C@]2(C(=O)NCCCCCCCCCC(=O)N[C@@H](CCC(N)=O)C(=O)OC)CC[C@]3(C)[C@H](CC[C@@H]4[C@@]5(C)CC[C@H](O)C(C)(C)[C@@H]5CC[C@]43C)[C@@H]12?
Activity [1]: Non-toxic; EC50 [2]: 60 nM

With C=C(C)[C@@H]1CC[C@]2(C(=O)NCCCCCCCCCC(=O)N[C@@H](CC(N)=O)C(=O)OC)CC[C@]3(C)[C@H](CC[C@@H]4[C@@]5(C)CC[C@H](O)C(C)(C)[C@@H]5CC[C@]43C)[C@@H]12 as the compound, how does the Activity [1] read?
Its Activity is “Non-toxic”.

And the EC50 [2]?
The EC50 was 80 nM.

For C=C(C)[C@@H]1CC[C@]2(C(=O)NCCCCCCCCC(=O)NCC#N)CC[C@]3(C)[C@H](CC[C@@H]4[C@@]5(C)CC[C@H](O)C(C)(C)[C@@H]5CC[C@]43C)[C@@H]12, which Activity [1] is on record?
Its Activity is “Non-toxic”.

What about the EC50 [2] of the same compound?
The EC50 was 440 nM.

With C=C(C)[C@@H]1CC[C@]2(C(=O)NCCCCCCCCC(=O)NCCC#N)CC[C@]3(C)[C@H](CC[C@@H]4[C@@]5(C)CC[C@H](O)C(C)(C)[C@@H]5CC[C@]43C)[C@@H]12 as the compound, how does the Activity [1] read?
Its Activity is “Non-toxic”.

And the EC50 [2]?
Its EC50 is 340 nM.

With C=C(C)[C@@H]1CC[C@]2(C(=O)NCCCCCCCCC(=O)N(C)CC#N)CC[C@]3(C)[C@H](CC[C@@H]4[C@@]5(C)CC[C@H](O)C(C)(C)[C@@H]5CC[C@]43C)[C@@H]12 as the compound, how does the Activity [1] read?
Its Activity is “Non-toxic”.

And the EC50 [2]?
Its EC50 is 810 nM.

Which results are given for C=C(C)[C@@H]1CC[C@]2(C(=O)NCCCCC/C=C/C(=O)O)CC[C@]3(C)[C@H](CC[C@@H]4[C@@]5(C)CC[C@H](O)C(C)(C)[C@@H]5CC[C@]43C)[C@@H]12?
Activity [1]: Non-toxic; EC50 [2]: > 4000 nM

For C=C(C)[C@@H]1CC[C@]2(C(=O)NCCCCC/C=C(/F)C(=O)O)CC[C@]3(C)[C@H](CC[C@@H]4[C@@]5(C)CC[C@H](O)C(C)(C)[C@@H]5CC[C@]43C)[C@@H]12, which Activity [1] is on record?
The Activity was “Non-toxic”.

What about the EC50 [2] of the same compound?
The EC50 was over 4000 nM.

Which results are given for C=C(C)[C@@H]1CC[C@]2(C(=O)NCCCCC/C=C/C(=O)NCC(=O)O)CC[C@]3(C)[C@H](CC[C@@H]4[C@@]5(C)CC[C@H](O)C(C)(C)[C@@H]5CC[C@]43C)[C@@H]12?
Activity [1]: Non-toxic; EC50 [2]: 150 nM

Which Activity [1] does the source give for C=C(C)[C@@H]1CC[C@]2(C(=O)NCCCCC/C=C(/F)C(=O)NCC(=O)O)CC[C@]3(C)[C@H](CC[C@@H]4[C@@]5(C)CC[C@H](O)C(C)(C)[C@@H]5CC[C@]43C)[C@@H]12 here?
The Activity was “Non-toxic”.

What about the EC50 [2] of the same compound?
Its EC50 is 410 nM.

Which results are given for C=C(C)[C@@H]1CC[C@]2(C(=O)NCCOCCOCC(=O)NCC(=O)O)CC[C@]3(C)[C@H](CC[C@@H]4[C@@]5(C)CC[C@H](O)C(C)(C)[C@@H]5CC[C@]43C)[C@@H]12?
Activity [1]: Non-toxic; EC50 [2]: > 4000 nM

Which results are given for C=C(C)[C@@H]1CC[C@]2(C(=O)NCCOCCOCC(=O)N[C@@H](C)C(=O)O)CC[C@]3(C)[C@H](CC[C@@H]4[C@@]5(C)CC[C@H](O)C(C)(C)[C@@H]5CC[C@]43C)[C@@H]12?
Activity [1]: Non-toxic; EC50 [2]: > 4000 nM

With C=C(C)[C@@H]1CC[C@]2(C(=O)NCCOCCOCCNC(C)=O)CC[C@]3(C)[C@H](CC[C@@H]4[C@@]5(C)CC[C@H](O)C(C)(C)[C@@H]5CC[C@]43C)[C@@H]12 as the compound, how does the Activity [1] read?
The Activity was “Non-toxic”.

What about the EC50 [2] of the same compound?
Its EC50 is over 4000 nM.

Which Activity [1] does the source give for C=C(C)[C@@H]1CC[C@]2(C(=O)NCCOCCOCCNC(=O)C(C)C)CC[C@]3(C)[C@H](CC[C@@H]4[C@@]5(C)CC[C@H](O)C(C)(C)[C@@H]5CC[C@]43C)[C@@H]12 here?
Its Activity is “Non-toxic”.

What about the EC50 [2] of the same compound?
Its EC50 is over 4000 nM.

Which Activity [1] does the source give for C=C(C)[C@@H]1CC[C@]2(C(=O)NCCOCCOCCNC(=O)Cc3nnn[nH]3)CC[C@]3(C)[C@H](CC[C@@H]4[C@@]5(C)CC[C@H](O)C(C)(C)[C@@H]5CC[C@]43C)[C@@H]12 here?
Its Activity is “Non-toxic”.

And the EC50 [2]?
Its EC50 is over 4000 nM.

With C=C(C)[C@@H]1CC[C@]2(C(=O)NCCCCCCCNC(=O)[C@H](C)NC(=O)OC(C)(C)C)CC[C@]3(C)[C@H](CC[C@@H]4[C@@]5(C)CC[C@H](O)C(C)(C)[C@@H]5CC[C@]43C)[C@@H]12 as the compound, how does the Activity [1] read?
The Activity was “Non-toxic”.

And the EC50 [2]?
Its EC50 is 110 nM.

With C=C(C)[C@@H]1CC[C@]2(C(=O)NCCCCCCCCNC(=O)[C@H](C)NC(=O)OC(C)(C)C)CC[C@]3(C)[C@H](CC[C@@H]4[C@@]5(C)CC[C@H](O)C(C)(C)[C@@H]5CC[C@]43C)[C@@H]12 as the compound, how does the Activity [1] read?
The Activity was “Non-toxic”.

What about the EC50 [2] of the same compound?
The EC50 was 90 nM.

Which Activity [1] does the source give for C=C(C)[C@@H]1CC[C@]2(C(=O)NCCCCCCCCNC(=O)[C@H](CCC(N)=O)NC(=O)OC(C)(C)C)CC[C@]3(C)[C@H](CC[C@@H]4[C@@]5(C)CC[C@H](O)C(C)(C)[C@@H]5CC[C@]43C)[C@@H]12 here?
Its Activity is “Non-toxic”.

What about the EC50 [2] of the same compound?
Its EC50 is 60 nM.

Which results are given for C=C(C)[C@@H]1CC[C@]2(C(=O)NCCCCCCCCNC(=O)[C@@H](NC(=O)OC(C)(C)C)C(C)C)CC[C@]3(C)[C@H](CC[C@@H]4[C@@]5(C)CC[C@H](O)C(C)(C)[C@@H]5CC[C@]43C)[C@@H]12?
Activity [1]: Non-toxic; EC50 [2]: 2430 nM

For C=C(C)[C@@H]1CC[C@]2(C(=O)NCCCCCCCCNC(=O)[C@@H]3CCCN3C(=O)OC(C)(C)C)CC[C@]3(C)[C@H](CC[C@@H]4[C@@]5(C)CC[C@H](O)C(C)(C)[C@@H]5CC[C@]43C)[C@@H]12, which Activity [1] is on record?
The Activity was “Non-toxic”.

What about the EC50 [2] of the same compound?
Its EC50 is 160 nM.

With C=C(C)[C@@H]1CC[C@]2(C(=O)NCCCCCCCCCNC(=O)[C@H](CCC(N)=O)NC(=O)OC(C)(C)C)CC[C@]3(C)[C@H](CC[C@@H]4[C@@]5(C)CC[C@H](O)C(C)(C)[C@@H]5CC[C@]43C)[C@@H]12 as the compound, how does the Activity [1] read?
Its Activity is “Non-toxic”.

What about the EC50 [2] of the same compound?
Its EC50 is 120 nM.

Which results are given for C=C(C)[C@@H]1CC[C@]2(C(=O)NCCCCCCCCCNC(=O)[C@H](C)NC(=O)OC(C)(C)C)CC[C@]3(C)[C@H](CC[C@@H]4[C@@]5(C)CC[C@H](O)C(C)(C)[C@@H]5CC[C@]43C)[C@@H]12?
Activity [1]: Non-toxic; EC50 [2]: > 4000 nM

Which Activity [1] does the source give for C=C(C)[C@@H]1CC[C@]2(C(=O)NCCCCCCCCNC(=O)C(CCC#N)NC(=O)OC(C)(C)C)CC[C@]3(C)[C@H](CC[C@@H]4[C@@]5(C)CC[C@H](O)C(C)(C)[C@@H]5CC[C@]43C)[C@@H]12 (some centres not stated) here?
Its Activity is “Non-toxic”.

And the EC50 [2]?
Its EC50 is 80 nM.

With C=C(C)[C@@H]1CC[C@]2(C(=O)NCCCCCCC(=O)N[C@@H](CCC(N)=O)C(=O)OC)CC[C@]3(C)[C@H](CC[C@@H]4[C@@]5(C)CC[C@H](O)C(C)(C)[C@@H]5CC[C@]43C)[C@@H]12 as the compound, how does the Activity [1] read?
The Activity was “Non-toxic”.

What about the EC50 [2] of the same compound?
The EC50 was over 4000 nM.

Which Activity [1] does the source give for C=C(C)[C@@H]1CC[C@]2(C(=O)NCCCCCCCC(=O)N[C@@H](CCC(N)=O)C(=O)OC)CC[C@]3(C)[C@H](CC[C@@H]4[C@@]5(C)CC[C@H](O)C(C)(C)[C@@H]5CC[C@]43C)[C@@H]12 here?
The Activity was “Non-toxic”.

What about the EC50 [2] of the same compound?
The EC50 was 140 nM.

For Cc1cc(/C=C/C#N)cc(C)c1Nc1ccnc(Nc2ccc(C#N)cc2)n1 [RILPIVIRINE], which CC50 at 48 h [3] is on record?
Its CC50 at 48 h is over 100 nM.
